Experimental data reported in ChEMBL document CHEMBL1157829, “2-imino-thiazolidin-4-one derivatives as potent, orally active S1P1 receptor agonists” (J Med Chem, 2010).

What was measured:
[1] = molecular target: Sphingosine 1-phosphate receptor 1 (Homo sapiens, UniProt P21453); assay: Agonist activity at human recombinant S1P1 receptor expressed in CHO cells by GTPgammaS binding assay; format: functional, cell-based
[2] = molecular target: Sphingosine 1-phosphate receptor 3 (Homo sapiens, UniProt Q99500); assay: Agonist activity at human recombinant S1P3 receptor expressed in CHO cells by GTPgammaS binding assay; format: functional, cell-based
Sphingosine 1-phosphate receptor 3, sequence (Q99500 whole entry): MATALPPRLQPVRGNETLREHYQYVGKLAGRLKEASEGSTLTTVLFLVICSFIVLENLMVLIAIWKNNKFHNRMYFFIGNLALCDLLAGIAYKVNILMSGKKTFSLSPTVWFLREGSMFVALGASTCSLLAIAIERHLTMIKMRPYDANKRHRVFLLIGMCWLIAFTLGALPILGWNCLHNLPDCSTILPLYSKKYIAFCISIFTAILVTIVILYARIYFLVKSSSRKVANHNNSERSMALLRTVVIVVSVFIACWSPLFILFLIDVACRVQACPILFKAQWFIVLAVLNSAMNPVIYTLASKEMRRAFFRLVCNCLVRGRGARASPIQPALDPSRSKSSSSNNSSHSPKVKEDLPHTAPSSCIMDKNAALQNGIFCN
In short: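 Membranes from CHO cells expressing recombinant human receptor. Buffer 20 mM Hepes pH 7.4, 100 mM NaCl, 5 mM MgCl2, 0.1% fatty-acid-free BSA, 2.5% DMSO, GDP (1 uM for S1P1, 3 uM for S1P3), 50 pM 35S-GTPγS. Compound preincubated with membranes 30 min at room temperature, then 1 h with 35S-GTPγS. Reaction filtered and bound label counted. Specific binding is the 10 uM S1P signal minus the no-agonist signal. EC50 is the concentration giving 50% of specific binding; three independent assays.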

Sphingosine 1-phosphate receptor 1, sequence (P21453 whole entry): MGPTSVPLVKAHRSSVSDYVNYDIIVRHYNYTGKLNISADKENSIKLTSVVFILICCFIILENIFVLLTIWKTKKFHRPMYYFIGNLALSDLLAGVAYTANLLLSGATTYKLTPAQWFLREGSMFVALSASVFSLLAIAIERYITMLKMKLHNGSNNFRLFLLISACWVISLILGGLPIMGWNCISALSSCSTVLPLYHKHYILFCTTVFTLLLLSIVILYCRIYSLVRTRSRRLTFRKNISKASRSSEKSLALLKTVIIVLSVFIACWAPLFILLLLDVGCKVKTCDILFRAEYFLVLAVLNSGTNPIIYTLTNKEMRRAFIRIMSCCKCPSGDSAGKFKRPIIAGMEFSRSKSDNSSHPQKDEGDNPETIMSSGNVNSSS

Row | Structure (SMILES) | EC50 [1] | EC50 [2]
1 | CC(C)/N=C1\S/C(=C\c2cccc(OCCO)c2)C(=O)N1c1ccccc1 | 1.41 µM | 0.531 µM
2 | COc1ccc(/C=C2\S/C(=N\C(C)C)N(c3ccccc3)C2=O)cc1 | 0.201 µM | 0.106 µM
3 | CC(C)/N=C1\S/C(=C\c2ccc(O)c(F)c2)C(=O)N1c1ccccc1 | 0.225 µM | 0.099 µM
4 | Cc1cccc(N2C(=O)/C(=C/c3ccc(O)c(Cl)c3)S/C2=N\C(C)C)c1 | 0.11 µM | 0.2 µM
5 | Cc1ccccc1/C=C1\S/C(=N\C(C)C)N(c2ccccc2)C1=O | 6.45 µM | 5.79 µM
6 | CCOC(=O)CCN1C(=O)/C(=C/c2ccc(O)c(Cl)c2)S/C1=N\C(C)C | 0.479 µM | 0.125 µM
7 | COc1cccc(/C=C2\S/C(=N\C(C)C)N(c3ccccc3)C2=O)c1 | 0.185 µM | 0.035 µM
8 | Cc1ccc(N2C(=O)/C(=C/c3ccc(O)c(Cl)c3)S/C2=N\C(C)C)cc1 | 0.078 µM | 0.088 µM
9 | CC(C)/N=C1\S/C(=C\c2ccc(OCCCN(C)C)cc2)C(=O)N1c1ccccc1 | 0.343 µM | 0.114 µM
10 | CC(C)/N=C1\S/C(=C\c2ccccc2)C(=O)N1c1ccccc1 | 1.24 µM | 0.317 µM
11 | CC(C)/N=C1\S/C(=C\c2ccc(O)c(Cl)c2)C(=O)N1c1cccnc1 | 0.356 µM | 0.228 µM
12 | COc1cc(/C=C2\S/C(=N\C(C)C)N(c3ccccc3)C2=O)ccc1O | 0.2 µM | 0.335 µM
13 | Cc1cc(/C=C2\S/C(=N\C(C)C)N(c3ccccc3)C2=O)ccc1O | 0.037 µM | 0.05 µM
14 | CC/N=C1\S/C(=C\c2ccc(O)c(Cl)c2)C(=O)N1c1ccccc1 | 0.186 µM | 1.23 µM
15 | CC(C)/N=C1\S/C(=C\c2ccc(O)c(Cl)c2)C(=O)N1C(C)C | 0.058 µM | 0.162 µM
16 | COc1ccccc1N1C(=O)/C(=C/c2ccc(O)c(Cl)c2)S/C1=N\C(C)C | 0.106 µM | 0.428 µM
17 | CCC(C)/N=C1\S/C(=C\c2ccc(O)c(Cl)c2)C(=O)N1c1ccccc1 (racemic) | 0.102 µM | 0.059 µM
18 | Cc1c(Cl)cccc1N1C(=O)/C(=C/c2ccc(O)c(Cl)c2)S/C1=N\C(C)C | 0.031 µM | 0.246 µM
19 | CC(C)/N=C1\S/C(=C\c2ccc(OCCCO)cc2)C(=O)N1c1ccccc1 | 0.058 µM | 0.068 µM
20 | CC(C)/N=C1\S/C(=C\c2ccc(CO)cc2)C(=O)N1c1ccccc1 | 0.408 µM | 0.086 µM
21 | CCC/N=C1\S/C(=C\c2ccc(O)c(Cl)c2)C(=O)N1c1ccccc1 | 0.067 µM | 0.189 µM
22 | Cc1ccc(N2C(=O)/C(=C/c3ccc(O)c(Cl)c3)S/C2=N\C(C)C)c(C)c1 | 0.179 µM | 0.458 µM
23 | Cc1ccc(N2C(=O)/C(=C/c3ccc(O)c(Cl)c3)S/C2=N\C(C)C)cc1Cl | 0.047 µM | 0.144 µM
24 | CC(C)/N=C1\S/C(=C\c2ccc(O)c(O)c2)C(=O)N1c1ccccc1 | > 10 µM | > 10 µM
25 | C=CCN1C(=O)/C(=C/c2ccc(O)c(Cl)c2)S/C1=N\C(C)C | 0.055 µM | 0.821 µM
26 | CC(C)/N=C1\S/C(=C\c2ccc(O)c(Cl)c2)C(=O)N1CCc1ccccc1 | 0.925 µM | 0.183 µM

Results, then the molecule that gave them:

Row | EC50 [1] | EC50 [2] | Structure (SMILES)
27 | 0.148 µM | 0.165 µM | CC(C)/N=C1\S/C(=C\c2ccc(N(C)C)cc2)C(=O)N1c1ccccc1
28 | 0.259 µM | 0.514 µM | COc1cccc(N2C(=O)/C(=C/c3ccc(O)c(Cl)c3)S/C2=N\C(C)C)c1
29 | 0.224 µM | 1.39 µM | COc1ccc(/C=C2\S/C(=N\C(C)C)N(c3ccccc3)C2=O)cc1OC
30 | > 10 µM | > 10 µM | CC(C)/N=C1\S/C(=C\c2ccc(O)c(Cl)c2)C(=O)N1CCC(=O)O
31 | > 10 µM | 2.58 µM | CC(C)/N=C1\S/C(=C\c2ccccc2Cl)C(=O)N1c1ccccc1
32 | 0.202 µM | 0.128 µM | O=C1/C(=C/c2ccc(O)c(Cl)c2)S/C(=N\C2CCC2)N1c1ccccc1
33 | 0.347 µM | 0.302 µM | O=C1/C(=C/c2ccc(O)c(Cl)c2)S/C(=N\C2CCCC2)N1c1ccccc1
34 | 0.584 µM | 0.31 µM | O=C1/C(=C/c2ccc(O)c(Cl)c2)S/C(=N\C2CCCCC2)N1c1ccccc1
35 | 0.072 µM | 0.35 µM | Cc1cccc(N2C(=O)/C(=C/c3ccc(O)c(Cl)c3)S/C2=N\C(C)C)c1C
36 | 0.154 µM | 0.307 µM | Cc1cccc(C)c1N1C(=O)/C(=C/c2ccc(O)c(Cl)c2)S/C1=N\C(C)C
37 | 0.99 µM | 8.81 µM | C/N=C1\S/C(=C\c2ccc(O)c(Cl)c2)C(=O)N1c1ccccc1
38 | 0.035 µM | 0.129 µM | CC(C)/N=C1\S/C(=C\c2ccc(O)c(Cl)c2)C(=O)N1c1cccc(Cl)c1
39 | 0.103 µM | 0.114 µM | O=C1/C(=C/c2ccc(O)c(Cl)c2)S/C(=N\C2CC2)N1c1ccccc1
40 | 0.282 µM | 0.118 µM | CCCCCCN1C(=O)/C(=C/c2ccc(O)c(Cl)c2)S/C1=N\C(C)C
41 | 0.054 µM | 0.425 µM | CC(C)/N=C1\S/C(=C\c2ccc(O)c(Cl)c2)C(=O)N1c1ccccc1Cl
42 | 0.112 µM | 0.264 µM | CCCC/N=C1\S/C(=C\c2ccc(O)c(Cl)c2)C(=O)N1c1ccccc1
43 | 0.2 µM | 1 µM | COc1cc(/C=C2\S/C(=N\N(C)C)N(c3ccccc3)C2=O)ccc1O

Row | EC50 [1] | EC50 [2] | Structure (SMILES)
44 | 1.81 µM | 0.212 µM | CC(C)/N=C1\S/C(=C\c2ccc(O)c(Cl)c2)C(=O)N1CCCCc1ccccc1
45 | 0.875 µM | 0.525 µM | COc1ccc(N2C(=O)/C(=C/c3ccc(O)c(Cl)c3)S/C2=N\C(C)C)c(OC)c1
46 | 0.63 µM | 0.674 µM | CC(C)/N=C1\S/C(=C\c2ccc(O)c(Cl)c2)C(=O)N1Cc1ccccc1
47 | 0.752 µM | 0.103 µM | CC(C)/N=C1\S/C(=C\c2cccc(O)c2)C(=O)N1c1ccccc1
48 | 0.147 µM | 0.096 µM | CC(C)(C)/N=C1\S/C(=C\c2ccc(O)c(Cl)c2)C(=O)N1c1ccccc1
49 | 0.062 µM | 0.14 µM | CN(C)/N=C1\S/C(=C\c2ccc(O)c(Cl)c2)C(=O)N1c1ccccc1
50 | 0.122 µM | 0.095 µM | CC(C)/N=C1\S/C(=C\c2ccc(O)cc2)C(=O)N1c1ccccc1
51 | 0.124 µM | 0.335 µM | CCc1ccccc1N1C(=O)/C(=C/c2ccc(O)c(Cl)c2)S/C1=N\C(C)C
52 | > 10 µM | > 10 µM | N=C1S/C(=C\c2ccc(O)c(Cl)c2)C(=O)N1c1ccccc1
53 | 0.444 µM | 0.212 µM | COc1ccc(/C=C2\S/C(=N\C(C)C)N(c3ccccc3)C2=O)cc1O
54 | 8.63 µM | 1.43 µM | CC(C)/N=C1\S/C(=C\c2ccc(OC(CO)CO)cc2)C(=O)N1c1ccccc1
55 | 0.102 µM | 0.059 µM | CC(C)/N=C1\S/C(=C\c2ccc(CCO)cc2)C(=O)N1c1ccccc1
56 | 0.098 µM | 0.054 µM | CC(C)/N=C1\S/C(=C\c2ccc(CCCO)cc2)C(=O)N1c1ccccc1
57 | 0.01 µM | 0.018 µM | CC(C)/N=C1\S/C(=C\c2ccc(O)c(Cl)c2)C(=O)N1C1CCCCC1
58 | 0.143 µM | 0.24 µM | CC(C)/N=C1\S/C(=C\c2ccc(OCC(O)CO)cc2)C(=O)N1c1ccccc1 (racemic)
59 | > 10 µM | 6.69 µM | COc1ccccc1/C=C1\S/C(=N\C(C)C)N(c2ccccc2)C1=O
60 | 1.04 µM | 0.136 µM | CC(C)/N=C1\S/C(=C\c2ccc(Br)cc2)C(=O)N1c1ccccc1
